# Compound activity from PubChem BioAssay.
# Keap1-Nrf2 PPI – Keap1-Nrf2 (human) interaction inhibition; Q14145; Keap1 Kelch-Nrf2 peptide fluorescence polarization, 1536-well; inhibition, % at 9.4 µM; actives 0.15% (n = 340,000); in the data active = inhibition above about 12%;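 also: human Keap1 Kelch domain with fluorescein labeled Nrf2 9mer peptide probe; 0% = neutral control wells and 100% = peptide positive control; higher means more block of Keap1 binding to Nrf2 peptide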
# A3G deaminase – APOBEC3G (human) deaminase inhibition; actives 0.28% (n = 330,000); recombinant A3G, ssDNA deamination FAM/TAMRA fluorescence; inhibition, % at 20 µM; Q9HC16; AID 493012;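 active = inhibition of at least 40% at 20 µM, with no more than 30% in the related APOBEC3A deaminase screen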;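 also: plate controls were DMSO wells with A3G for no effect and wells lacking A3G enzyme for full effect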
# CAL PDZ FP-1 – blocks peptide binding to the human CAL PDZ domain; Q9HD26; purified CAL PDZ, TMR-peptide fluorescence polarization, 1 h; inhibition, % at 24.9 µM; actives 0.92% (n = 300,000);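 active = mean inhibition of at least 30% with at least half of replicates also reaching 30%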;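 also: 0% = DMSO neutral control and 100% = excess unlabeled competitor peptide PRC23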
# LANA DNA inh – blocks KSHV LANA C-terminal domain binding to DNA | MBP-C-LANA/FAM-LBS DNA binding, fluorescence polarization | inhibition, % at 9 µM | actives 0.078% (n = 340,000);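 active = highest replicate inhibition at or above 60% at 9 µM, even if other replicates fall short; inactive = all replicates below 60% inhibition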;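 also: 0% = neutral control wells and 100% = 4 µM acridine orange control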
# A3A deaminase – inhibitors of human APOBEC3A DNA deaminase; P31941; recombinant A3A, FAM/TAMRA ssDNA deamination fluorescence; inhibition, % at 20 µM; actives 0.41% (n = 330,000); AID 493011;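 active = at least 40% inhibition at 20 µM here, with at most 30% in a related deaminase screen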;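 also: plate controls were A3A with DMSO for no effect and wells lacking A3A enzyme for full effect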
# Target sequence (P31941 whole entry, looked up): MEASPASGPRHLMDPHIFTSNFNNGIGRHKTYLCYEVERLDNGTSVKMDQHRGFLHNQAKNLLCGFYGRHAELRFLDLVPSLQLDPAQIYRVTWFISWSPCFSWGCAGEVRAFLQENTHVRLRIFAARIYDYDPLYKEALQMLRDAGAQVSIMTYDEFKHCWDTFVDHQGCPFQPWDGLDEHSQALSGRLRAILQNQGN
# CAL PDZ FP-2 – human CAL PDZ-peptide interaction inhibition | Q9HD26 | purified CAL PDZ, TMR-peptide fluorescence polarization, 1 h | inhibition, % at 20 µM | actives 0.02% (n = 330,000) | AID 504414;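 active = highest replicate inhibition of at least 40%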;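 also: plate controls were DMSO neutral control wells for no effect and unlabeled competitor peptide control wells for full effect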
#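 System: purified tagged CAL PDZ domain construct (CerCALP). Schedule: 1 h incubation at room temperature before polarization reading. Medium: 25 mM sodium phosphate pH 7.4, 150 mM NaCl, TCEP, IgG, Thesit. Read-out: percent inhibition from loss of millipolarization. Measured by: FP readout, S and P plane fluorescence. Probe or stimulus: fluorescent TMR peptide probe.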
# APOBEC3G confirm – confirmation of human APOBEC3G DNA deaminase inhibitors; shares compounds with A3G deaminase; recombinant A3G ssDNA deaminase, UDG/FAM-TAMRA fluorescence; inhibition, % at 20 µM; actives 72% (n = 890); AID 493152;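 active = inhibition reaching a set limit in any replicate at 20 µM, the limit being 80% of the first screen's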
# UDG ctr A3G – inhibits E. coli UDG, flagging false APOBEC3G inhibitors; inhibition, % at 20 µM; 710 tested, under 10 active; UDG counterscreen, FAM/TAMRA oligo fluorescence; shares compounds with A3G deaminase; AID 504715;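 active = compounds giving 40% or more inhibition at 20 µM in any one of the three replicates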;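 also: plate controls were DMSO wells with UDG and oligo for no effect and DMSO wells lacking both for full effect; inhibitors lower the FAM signal released by uracil excision and alkaline cleavage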
# Target sequence (P12295 whole entry, looked up): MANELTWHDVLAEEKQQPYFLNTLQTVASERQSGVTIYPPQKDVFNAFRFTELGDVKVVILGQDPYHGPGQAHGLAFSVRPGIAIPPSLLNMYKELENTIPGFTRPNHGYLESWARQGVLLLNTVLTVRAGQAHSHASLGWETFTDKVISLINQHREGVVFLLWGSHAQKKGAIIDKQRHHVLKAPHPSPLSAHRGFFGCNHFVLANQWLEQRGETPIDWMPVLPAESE
# * marks the source's active call; other numbers are inactive results; . = not tested or not shown. In the library only some 1.7% were active in any assay of this set; here they are far more common.
SMILES,Keap1-Nrf2 PPI,A3G deaminase,CAL PDZ FP-1,LANA DNA inh,A3A deaminase,CAL PDZ FP-2,APOBEC3G confirm,UDG ctr A3G
CCOC(=O)CSc1nnc(CNC(=O)c2cccc(C)c2)n1-c1ccccc1OC,2,-9,-1,1,-2,.,.,.
CC1CCC2(CC1)NC(=S)N(C(C)(C)C)N2 (centres undefined),-1,51*,-2,0,2,1,24*,-3
Cc1cccc(-n2c(-c3ccco3)n[nH]c2=S)c1,1,54*,-5,-1,-2,0,60*,-4
COc1cccc(CNc2ccc(S(=O)(=O)N3CCCC3)cn2)c1,2,2,-2,0,3,1,.,.
O=C1c2c(O)cccc2Cc2cccc(O)c21,-5,67*,-4,0,11,0,78*,-5
CCC(Cc1ccccc1)NC(=O)c1ccc2nc(N3CCOCC3)sc2c1 (centres undefined),-5,-6,-4,-1,1,-1,.,.
CCN(CCn1cccn1)C(=O)c1ccc(OC2CCN(C(=O)COC)CC2)cc1,-3,-9,-2,0,-1,3,.,.
O=[N+]([O-])c1c(Nc2ccccn2)cc(Cl)c2nonc12,-11,45*,-2,1,2,0,60*,.
O=S(=O)(c1ccc(=S)[nH]c1)N1CCOCC1,-3,44*,-2,1,-1,1,73*,-2
O=C(Nc1cc(S(=O)(=O)N2CCOCC2)ccc1N1CCCCC1)c1cc(-c2ccccn2)nc2ccccc12,-3,53*,0,-1,4,-1,58*,-2
COC(=O)c1ccc(/C=N/Nc2nc(-c3ccc(C)cc3)cs2)cc1,-4,45*,-2,0,1,0,-4,.
CCOC(=O)C1=C(C)N(c2ccc(C)cc2)C(=O)/C1=C\c1ccc(O)c(OC)c1,-3,77*,.,2,2,-2,6,.
Cc1ccc(S(=O)(=O)N(CC(=O)NCCC2=CCCCC2)Cc2ccccc2)cc1,-7,-5,-1,-1,0,0,.,.
O=[N+]([O-])c1ccc(Cl)c(/C=N/n2c(-c3ccncc3)n[nH]c2=S)c1,-1,48*,1,1,0,-2,57*,-6
CCC1(c2ccccc2)NC(=O)N(CC(=O)Nc2ccc(S(=O)(=O)N3CC(C)CC(C)C3)cc2)C1=O (centres undefined),-10,-4,-4,0,2,-1,.,.
CCn1c(SCc2ccc(Cl)c(Cl)c2)nnc1C(C)NC(=O)c1ccc(OC)cc1 (centres undefined),-3,-4,5,0,-1,-1,.,.
O=C1C=C(N2CCOCC2)CO1,0,-1,-1,0,-1,0,.,.
CCn1c(=O)c2c3c(sc2n2c(=S)[nH]nc12)CCC3,-4,59*,-1,0,-9,0,88*,-2
COc1ccccc1NS(=O)(=O)c1cc(NC(=O)c2cc[n+]([O-])cc2)ccc1N1CCCC1,-2,44*,-1,-1,2,.,34*,2
CN(C)S(=O)(=O)c1ccc2c(c1)c(=O)c(C(=O)NCCCN1CCCCCC1)cn2C,-4,52*,.,0,5,-1,5,.
COc1ccc(OC)c(-n2c(-c3cccc(C)c3)n[nH]c2=S)c1,1,11,1,-1,-2,-2,.,.
Cn1cccc1/C=N/n1c(-c2ccc(C(C)(C)C)cc2)n[nH]c1=S,0,3,-5,0,0,-1,.,.
O=C(Nc1cccc(N2C(=O)C=CC2=O)c1)c1cccs1,-17,55*,-3,0,24,-1,58*,.
Cc1ccc(C2=NNC(=O)C(P(=O)(c3ccccc3)c3ccccc3)C2)cc1 (centres undefined),1,-16,-6,0,-4,-1,.,.
FC(F)Oc1ccc(/C=N/n2c(Cc3ccc(Br)cc3)n[nH]c2=S)cc1,-1,48*,-2,1,4,-2,42*,-2
O=C1c2ccccc2C(=O)N1CCC#Cc1ccc2cc(CCCO)oc(=O)c2c1,0,-8,-2,2,-2,0,.,.
